In ChEMBL document CHEMBL5376013, “Design, synthesis and biological evaluation of novel morpholinopyrimidine-5-carbonitrile derivatives as dual PI3K/mTOR inhibitors” (RSC Med Chem, 2024):

How the values were obtained:
Format in all cases: functional
Settings in all cases: read-out: GI
[1] = tested on: COLO 205; assay: Antitumor activity against human COLO 205 cells assessed as growth inhibition at 10 uM relative to control
Method in brief: (§1)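 After drug addition, plates were incubated 48 h at 37 °C under 5% CO2. Adherent cells were fixed with cold TCA (10% final, 60 min, 4 °C) and suspension cells with 16% final TCA. Staining used 0.4% SRB in 1% acetic acid, solubilized in 10 mM trizma, read at A515. Percent growth was calculated from time-zero, control and treated absorbances.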

[2] = tested on: OVCAR-4; assay: Antitumor activity against human OVCAR-4 cells assessed as growth inhibition at 10 uM relative to control; method in brief: as §1
[3] = tested on: OVCAR-8; assay: Antitumor activity against human OVCAR-8 cells assessed as growth inhibition at 10 uM relative to control; method in brief: as §1
[4] = tested on: HL-60; assay: Antitumor activity against human HL-60 cells assessed as growth inhibition at 10 uM relative to control; method in brief: as §1
[5] = tested on: MOLT-4; assay: Antitumor activity against human MOLT-4 cells assessed as growth inhibition at 10 uM relative to control; method in brief: as §1
[6] = tested on: LOX IMVI; assay: Antitumor activity against human LOX IMVI cells assessed as growth inhibition at 10 uM relative to control; method in brief: as §1
[7] = tested on: NCI-H322M; assay: Antitumor activity against human NCI-H322M cells assessed as growth inhibition at 10 uM relative to control; method in brief: as §1
[8] = tested on: HCT-15; assay: Antitumor activity against human HCT-15 cells assessed as growth inhibition at 10 uM relative to control; method in brief: as §1
[9] = tested on: SF-539; assay: Antitumor activity against human SF-539 cells assessed as growth inhibition at 10 uM relative to control; method in brief: as §1
[10] = tested on: HCT-116; assay: Antitumor activity against human HCT-116 cells assessed as growth inhibition at 10 uM relative to control; method in brief: as §1
[11] = tested on: U-251; assay: Antitumor activity against human U-251 cells assessed as growth inhibition at 10 uM relative to control
Method in brief: (§2)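 Drug exposure 48 h at 37 °C, 5% CO2. Adherent cells fixed with cold TCA (10% final), suspension cells with TCA (16% final). Stained with 0.4% SRB in 1% acetic acid, dissolved in 10 mM Tris, A515. Growth relative to time-zero and untreated control.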

[12] = tested on: SF-268; assay: Antitumor activity against human SF-268 cells assessed as growth inhibition at 10 uM relative to control; method in brief: as §1
[13] = tested on: SNB-19; assay: Antitumor activity against human SNB-19 cells assessed as growth inhibition at 10 uM relative to control; method in brief: as §2
[14] = tested on: DU-145; assay: Antitumor activity against human DU-145 cells assessed as growth inhibition at 10 uM relative to control; method in brief: as §1
[15] = tested on: MDA-MB-231; assay: Antitumor activity against human MDA-MB-231 cells assessed as growth inhibition at 10 uM relative to control; method in brief: as §1
[16] = tested on: HOP-92; assay: Antitumor activity against human HOP-92 cells assessed as growth inhibition at 10 uM relative to control; method in brief: as §1
[17] = tested on: CAKI-1; assay: Antitumor activity against human CAKI-1 cells assessed as growth inhibition at 10 uM relative to control; method in brief: as §1
[18] = tested on: NCI-H226; assay: Antitumor activity against human NCI-H226 cells assessed as growth inhibition at 10 uM relative to control; method in brief: as §1
[19] = tested on: IGROV-1; assay: Antitumor activity against human IGROV-1 cells assessed as growth inhibition at 10 uM relative to control; method in brief: as §1
[20] = tested on: SK-MEL-5; assay: Antitumor activity against human SK-MEL-5 cells assessed as growth inhibition at 10 uM relative to control; method in brief: as §2
[21] = tested on: TK-10; assay: Antitumor activity against human TK-10 cells assessed as growth inhibition at 10 uM relative to control; method in brief: as §2
[22] = tested on: RXF 393; assay: Antitumor activity against human RXF 393 cells assessed as growth inhibition at 10 uM relative to control; method in brief: as §1
[23] = tested on: HOP-62; assay: Antitumor activity against human HOP-62 cells assessed as growth inhibition at 10 uM relative to control; method in brief: as §1
[24] = tested on: UO-31; assay: Antitumor activity against human UO-31 cells assessed as growth inhibition at 10 uM relative to control; method in brief: as §2
[25] = tested on: SK-MEL-2; assay: Antitumor activity against human SK-MEL-2 cells assessed as growth inhibition at 10 uM relative to control; method in brief: as §1
[26] = tested on: BT-549; assay: Antitumor activity against human BT-549 cells assessed as growth inhibition at 10 uM relative to control; method in brief: as §1
[27] = tested on: A498; assay: Antitumor activity against human A498 cells assessed as growth inhibition at 10 uM relative to control; method in brief: as §1
[28] = tested on: M14; assay: Antitumor activity against human M14 cells assessed as growth inhibition at 10 uM relative to control; method in brief: as §1
[29] = tested on: SR; assay: Antitumor activity against human SR cells assessed as growth inhibition at 10 uM relative to control; method in brief: as §2
[30] = tested on: OVCAR-5; assay: Antitumor activity against human OVCAR-5 cells assessed as growth inhibition at 10 uM relative to control; method in brief: as §1
[31] = tested on: NCI-H23; assay: Antitumor activity against human NCI-H23 cells assessed as growth inhibition at 10 uM relative to control; method in brief: as §1
[32] = tested on: MCF7; assay: Antitumor activity against human MCF7 cells assessed as growth inhibition at 10 uM relative to control; method in brief: as §1
[33] = tested on: Hs-578T; assay: Antitumor activity against human Hs-578T cells assessed as growth inhibition at 10 uM relative to control; method in brief: as §1
[34] = tested on: K562; assay: Antitumor activity against human K562 cells assessed as growth inhibition at 10 uM relative to control; method in brief: as §1
[35] = tested on: SK-OV-3; assay: Antitumor activity against human SK-OV-3 cells assessed as growth inhibition at 10 uM relative to control; method in brief: as §2
[36] = tested on: HCC 2998; assay: Antitumor activity against human HCC 2998 cells assessed as growth inhibition at 10 uM relative to control; method in brief: as §1
[37] = tested on: MDA-MB-435; assay: Antitumor activity against human MDA-MB-435 cells assessed as growth inhibition at 10 uM relative to control; method in brief: as §1
[38] = tested on: OVCAR-3; assay: Antitumor activity against human OVCAR-3 cells assessed as growth inhibition at 10 uM relative to control; method in brief: as §1
[39] = tested on: UACC-257; assay: Antitumor activity against human UACC-257 cells assessed as growth inhibition at 10 uM relative to control; method in brief: as §2
[40] = tested on: EKVX; assay: Antitumor activity against human EKVX cells assessed as growth inhibition at 10 uM relative to control; method in brief: as §1
[41] = tested on: SF-295; assay: Antitumor activity against human SF-295 cells assessed as growth inhibition at 10 uM relative to control; method in brief: as §1
[42] = tested on: NCI-H522; assay: Antitumor activity against human NCI-H522 cells assessed as growth inhibition at 10 uM relative to control; method in brief: as §1
[43] = tested on: A549; assay: Antitumor activity against human A549 cells assessed as growth inhibition at 10 uM relative to control; method in brief: as §1
[44] = tested on: PC-3; assay: Antitumor activity against human PC-3 cells assessed as growth inhibition at 10 uM relative to control; method in brief: as §1
[45] = tested on: 786-0; assay: Antitumor activity against human 786-0 cells assessed as growth inhibition at 10 uM relative to control; method in brief: as §1
[46] = tested on: SNB-75; assay: Antitumor activity against human SNB-75 cells assessed as growth inhibition at 10 uM relative to control; method in brief: as §2

With `N#Cc1c(-c2ccc(Cl)cc2)[nH]c(=S)[nH]c1=O` the inhibition of growth at 10 µM [1] was < 1%, the inhibition of growth at 10 µM [2] was < 1% and the inhibition of growth at 10 µM [3] was < 1%. The inhibition of growth at 10 µM [4] was < 1%, the inhibition of growth at 10 µM [5] was < 1% and the inhibition of growth at 10 µM [6] was < 1%. For the same compound, the inhibition of growth at 10 µM [7] was < 1%, the inhibition of growth at 10 µM [8] was < 1% and the inhibition of growth at 10 µM [9] was < 1%. The inhibition of growth at 10 µM [10] was < 1%, the inhibition of growth at 10 µM [11] was < 1% and the inhibition of growth at 10 µM [12] was < 1%. The inhibition of growth at 10 µM [13] was < 1%, the inhibition of growth at 10 µM [14] was < 1% and the inhibition of growth at 10 µM [15] was < 1%. The inhibition of growth at 10 µM [16] was < 1%, the inhibition of growth at 10 µM [17] was < 1% and the inhibition of growth at 10 µM [18] was < 1%. For the same compound, the inhibition of growth at 10 µM [19] was < 1%, the inhibition of growth at 10 µM [20] was < 1% and the inhibition of growth at 10 µM [21] was < 1%. The inhibition of growth at 10 µM [22] was < 1%, the inhibition of growth at 10 µM [23] was < 1% and the inhibition of growth at 10 µM [24] was 10.2%. For the same compound, the inhibition of growth at 10 µM [25] was < 1%, the inhibition of growth at 10 µM [26] was < 1% and the inhibition of growth at 10 µM [27] was < 1%. For the same compound, the inhibition of growth at 10 µM [28] was < 1%, the inhibition of growth at 10 µM [29] was < 1% and the inhibition of growth at 10 µM [30] was 33.4%. For the same compound, the inhibition of growth at 10 µM [31] was < 1%, the inhibition of growth at 10 µM [32] was < 1% and the inhibition of growth at 10 µM [33] was < 1%. For the same compound, the inhibition of growth at 10 µM [34] was < 1%, the inhibition of growth at 10 µM [35] was < 1% and the inhibition of growth at 10 µM [36] was < 1%. For the same compound, the inhibition of growth at 10 µM [37] was < 1%, the inhibition of growth at 10 µM [38] was < 1% and the inhibition of growth at 10 µM [39] was < 1%. For the same compound, the inhibition of growth at 10 µM [40] was < 1%, the inhibition of growth at 10 µM [41] was < 1% and the inhibition of growth at 10 µM [42] was < 1%. The inhibition of growth at 10 µM [43] was < 1%, the inhibition of growth at 10 µM [44] was < 1% and the inhibition of growth at 10 µM [45] was < 1%. It also gave an inhibition of growth at 10 µM [46] of 14.7%.

`N#Cc1c(-c2ccc(Cl)cc2)nc(NN2C(=O)CCC2=O)nc1N1CCOCC1` was tested, and the inhibition of growth at 10 µM [1] was < 1%, the inhibition of growth at 10 µM [2] was < 1% and the inhibition of growth at 10 µM [3] was < 1%. For the same compound, the inhibition of growth at 10 µM [4] was < 1%, the inhibition of growth at 10 µM [5] was < 1% and the inhibition of growth at 10 µM [6] was < 1%. The inhibition of growth at 10 µM [7] was < 1%, the inhibition of growth at 10 µM [8] was < 1% and the inhibition of growth at 10 µM [9] was < 1%. The inhibition of growth at 10 µM [10] was < 1%, the inhibition of growth at 10 µM [11] was < 1% and the inhibition of growth at 10 µM [12] was < 1%. The inhibition of growth at 10 µM [13] was < 1%, the inhibition of growth at 10 µM [14] was < 1% and the inhibition of growth at 10 µM [15] was < 1%. The inhibition of growth at 10 µM [16] was < 1%, the inhibition of growth at 10 µM [17] was < 1% and the inhibition of growth at 10 µM [18] was < 1%. The inhibition of growth at 10 µM [19] was < 1%, the inhibition of growth at 10 µM [20] was < 1% and the inhibition of growth at 10 µM [21] was < 1%. For the same compound, the inhibition of growth at 10 µM [22] was < 1%, the inhibition of growth at 10 µM [23] was < 1% and the inhibition of growth at 10 µM [24] was 12.5%. The inhibition of growth at 10 µM [25] was < 1%, the inhibition of growth at 10 µM [26] was < 1% and the inhibition of growth at 10 µM [27] was < 1%. The inhibition of growth at 10 µM [28] was < 1%, the inhibition of growth at 10 µM [29] was < 1% and the inhibition of growth at 10 µM [30] was < 1%. The inhibition of growth at 10 µM [31] was < 1%, the inhibition of growth at 10 µM [32] was 1% and the inhibition of growth at 10 µM [33] was < 1%. The inhibition of growth at 10 µM [34] was < 1%, the inhibition of growth at 10 µM [35] was < 1% and the inhibition of growth at 10 µM [36] was < 1%. The inhibition of growth at 10 µM [37] was < 1%, the inhibition of growth at 10 µM [38] was < 1% and the inhibition of growth at 10 µM [39] was < 1%. For the same compound, the inhibition of growth at 10 µM [40] was < 1%, the inhibition of growth at 10 µM [41] was < 1% and the inhibition of growth at 10 µM [42] was 16%. For the same compound, the inhibition of growth at 10 µM [43] was < 1%, the inhibition of growth at 10 µM [44] was < 1% and the inhibition of growth at 10 µM [45] was < 1%. It also gave an inhibition of growth at 10 µM [46] of 33.9%.
